Holding throughout (assay type): functional, cell-based
The test system of one assay is HeLa. In words: Antiproliferative activity against human HeLa cells. A digest of the protocol:
(§1)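 Proliferation of human RKO colon carcinoma, Jurkat T-cell leukemia and HeLa cervical cancer cells was followed by [3H]-thymidine incorporation. IC50 values were taken from this read-out.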

A further assay relates to Jurkat. The assay is described as follows: Antiproliferative activity against human Jurkat cells. A digest of the protocol: as §1
In another assay the test system is RKO. The assay is described as follows: Antiproliferative activity against human RKO cells. In short, it runs like this:
as §1

The structures appear in SMILES notation.

Usually IC50 stands for the concentration at which inhibition is half-maximal. A higher IC50 goes with weaker potency.

Turning to `CCCCCCCCCCCCOC(=O)[C@@H](C)[C@@]1(O)[C@@H](O[C@@H]2OC[C@H](O)[C@H](O)[C@H]2OC(C)=O)C[C@H]2[C@@H]3CC=C4C[C@@H](O)CC[C@]4(C)[C@H]3CC[C@@]21C`, the IC50 with HeLa turned out to be 1200 nM; in the assay on Jurkat it was 78 nM.
With `C=CCO[C@@H]1[C@@H](OC(C)=O)[C@H](O[C@H]2C[C@H]3[C@@H]4CC=C5C[C@@H](O)CC[C@]5(C)[C@H]4CC[C@]3(C)[C@@]2(O)[C@H](C)C(=O)OCCCCCCCCCCCC)OC[C@@H]1O`, the IC50 was 1100 nM in the assay with HeLa and 1700 nM with RKO.
On to `CCCCCCCCCCCCOC(=O)[C@@H](C)[C@@]1(O)[C@@H](O[C@@H]2OC[C@H](O)[C@H](O[C@@H]3OC[C@@H](O)[C@H](O)[C@H]3OC(=O)c3ccc(OC)cc3)[C@H]2OC(C)=O)C[C@H]2[C@@H]3CC=C4C[C@@H](O)CC[C@]4(C)[C@H]3CC[C@@]21C`, for which the half-inhibitory concentration (IC50) amounted to 71 nM in the assay on HeLa, 0.7 nM with RKO and 15 nM with Jurkat.
